Experiments:
Type in all cases: functional
Conditions in all cases: read-out: GI
HOP-92 = experiment: Growth inhibition of human HOP-92 cells at 10 uM incubated for 48 hrs by sulforhodamine B assay relative to control
Outline: (§1)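 NCI-60 single-dose screen. Cells were grown in RPMI 1640 with 5% FBS and 2 mM L-glutamine and plated 24 h before drug addition. Compound was added at one concentration in DMSO-derived medium and incubated for 48 h at 37 °C in 5% CO2. Read-out was SRB protein stain at 515 nm. Result is percent growth versus the no-drug control and the time-zero cell count; values below 0 indicate lethality.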

SN12C = experiment: Growth inhibition of human SN12C cells at 10 uM incubated for 48 hrs by sulforhodamine B assay relative to control
Outline: (§2)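 NCI one-dose screen. Cells grown in RPMI 1640 with 5% FBS and 2 mM L-glutamine, plated and incubated 24 h at 37 °C, 5% CO2. DMSO-dissolved drug added, then 48 h further incubation. Adherent cells fixed with cold TCA, suspension cells fixed after settling. Stained with 0.4% SRB, absorbance read at 515 nm. Reported as percent growth relative to no-drug control and time-zero cell number.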

HL-60(TB) = experiment: Growth inhibition of human HL-60(TB) cells at 10 uM incubated for 48 hrs by sulforhodamine B assay relative to control
Outline: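 NCI-60 one-dose screen: same culture, 48 h drug exposure and SRB read-out. Reported as percent growth relative to no-drug control and to time-zero cell number; 0–100 means growth inhibition, below 0 means lethality.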

SK-MEL-2 = experiment: Growth inhibition of human SK-MEL-2 cells at 10 uM incubated for 48 hrs by sulforhodamine B assay relative to control; outline: as §2
M14 = experiment: Growth inhibition of human M14 cells at 10 uM incubated for 48 hrs by sulforhodamine B assay relative to control; outline: as §1
SNB-19 = experiment: Growth inhibition of human SNB-19 cells at 10 uM incubated for 48 hrs by sulforhodamine B assay relative to control; outline: as §2
OVCAR-4 = experiment: Growth inhibition of human OVCAR-4 cells at 10 uM incubated for 48 hrs by sulforhodamine B assay relative to control; outline: as §2
SW-620 = experiment: Growth inhibition of human SW-620 cells at 10 uM incubated for 48 hrs by sulforhodamine B assay relative to control
Outline: (§3)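 NCI one-dose screen across a 59-line panel. Cells were grown in RPMI 1640 with 5% FBS and 2 mM L-glutamine, plated and pre-incubated 24 h, then exposed to drug for 48 h at 37 °C, 5% CO2. Adherent cells were fixed with cold TCA (10% final), stained with 0.4% SRB in 1% acetic acid and read at 515 nm. Result is percent growth relative to no-drug control and time-zero cell count.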

UACC-257 = experiment: Growth inhibition of human UACC-257 cells at 10 uM incubated for 48 hrs by sulforhodamine B assay relative to control; outline: as §3
MDA-MB-231 = experiment: Growth inhibition of human MDA-MB-231 cells at 10 uM incubated for 48 hrs by sulforhodamine B assay relative to control; outline: as §1
UACC-62 = experiment: Growth inhibition of human UACC-62 cells at 10 uM incubated for 48 hrs by sulforhodamine B assay relative to control; outline: as §3
SK-OV-3 = experiment: Growth inhibition of human SK-OV-3 cells at 10 uM incubated for 48 hrs by sulforhodamine B assay relative to control; outline: as §2
IGROV-1 = experiment: Growth inhibition of human IGROV-1 cells at 10 uM incubated for 48 hrs by sulforhodamine B assay relative to control; outline: as §1
MCF7 = experiment: Growth inhibition of human MCF7 cells at 10 uM incubated for 48 hrs by sulforhodamine B assay relative to control; outline: as §1
SF-295 = experiment: Growth inhibition of human SF-295 cells at 10 uM incubated for 48 hrs by sulforhodamine B assay relative to control; outline: as §2
TK-10 = experiment: Growth inhibition of human TK-10 cells at 10 uM incubated for 48 hrs by sulforhodamine B assay relative to control; outline: as §3
NCI-H322M = experiment: Growth inhibition of human NCI-H322M cells at 10 uM incubated for 48 hrs by sulforhodamine B assay relative to control; outline: as §2
T47D = experiment: Growth inhibition of human T47D cells at 10 uM incubated for 48 hrs by sulforhodamine B assay relative to control; outline: as §3
NCI-H23 = experiment: Growth inhibition of human NCI-H23 cells at 10 uM incubated for 48 hrs by sulforhodamine B assay relative to control; outline: as §2
SK-MEL-28 = experiment: Growth inhibition of human SK-MEL-28 cells at 10 uM incubated for 48 hrs by sulforhodamine B assay relative to control; outline: as §2
SR = experiment: Growth inhibition of human SR cells at 10 uM incubated for 48 hrs by sulforhodamine B assay relative to control; outline: as §2
RXF 393 = experiment: Growth inhibition of human RXF 393 cells at 10 uM incubated for 48 hrs by sulforhodamine B assay relative to control; outline: as §2
U-251 = experiment: Growth inhibition of human U-251 cells at 10 uM incubated for 48 hrs by sulforhodamine B assay relative to control; outline: as §3
MOLT-4 = experiment: Growth inhibition of human MOLT-4 cells at 10 uM incubated for 48 hrs by sulforhodamine B assay relative to control; outline: as §2
NCI-H460 = experiment: Growth inhibition of human NCI-H460 cells at 10 uM incubated for 48 hrs by sulforhodamine B assay relative to control; outline: as §2
LOX IMVI = experiment: Growth inhibition of human LOX IMVI cells at 10 uM incubated for 48 hrs by sulforhodamine B assay relative to control; outline: as §1
KM12 = experiment: Growth inhibition of human KM12 cells at 10 uM incubated for 48 hrs by sulforhodamine B assay relative to control; outline: as §1
Hs-578T = experiment: Growth inhibition of human HS-578T cells at 10 uM incubated for 48 hrs by sulforhodamine B assay relative to control; outline: as §1
OVCAR-3 = experiment: Growth inhibition of human OVCAR-3 cells at 10 uM incubated for 48 hrs by sulforhodamine B assay relative to control; outline: as §2
HOP-62 = experiment: Growth inhibition of human HOP-62 cells at 10 uM incubated for 48 hrs by sulforhodamine B assay relative to control; outline: as §1
BT-549 = experiment: Growth inhibition of human BT-549 cells at 10 uM incubated for 48 hrs by sulforhodamine B assay relative to control; outline: as §1
MDA-MB-468 = experiment: Growth inhibition of human MDA-MB-468 cells at 10 uM incubated for 48 hrs by sulforhodamine B assay relative to control; outline: as §1
COLO 205 = experiment: Growth inhibition of human COLO 205 cells at 10 uM incubated for 48 hrs by sulforhodamine B assay relative to control; outline: as §1
NCI/ADR-RES = experiment: Growth inhibition of human NCI/ADR-RES cells at 10 uM incubated for 48 hrs by sulforhodamine B assay relative to control; outline: as §2
PC-3 = experiment: Growth inhibition of human PC-3 cells at 10 uM incubated for 48 hrs by sulforhodamine B assay relative to control; outline: as §2
MDA-MB-435 = experiment: Growth inhibition of human MDA-MB-435 cells at 10 uM incubated for 48 hrs by sulforhodamine B assay relative to control; outline: as §1

Row | Structure (SMILES) | inhibition of growth at 10 µM (HOP-92) [%] | inhibition of growth at 10 µM (SN12C) [%] | inhibition of growth at 10 µM (HL-60(TB)) [%] | inhibition of growth at 10 µM (SK-MEL-2) [%] | inhibition of growth at 10 µM (M14) [%] | inhibition of growth at 10 µM (SNB-19) [%] | inhibition of growth at 10 µM (OVCAR-4) [%] | inhibition of growth at 10 µM (SW-620) [%] | inhibition of growth at 10 µM (UACC-257) [%] | inhibition of growth at 10 µM (MDA-MB-231) [%] | inhibition of growth at 10 µM (UACC-62) [%] | inhibition of growth at 10 µM (SK-OV-3) [%] | inhibition of growth at 10 µM (IGROV-1) [%] | inhibition of growth at 10 µM (MCF7) [%] | inhibition of growth at 10 µM (SF-295) [%] | inhibition of growth at 10 µM (TK-10) [%] | inhibition of growth at 10 µM (NCI-H322M) [%] | inhibition of growth at 10 µM (T47D) [%] | inhibition of growth at 10 µM (NCI-H23) [%] | inhibition of growth at 10 µM (SK-MEL-28) [%] | further results
1 | COc1cc2nc(-c3ccc(C(F)(F)F)cc3)cc(OCCN3CCC(O)CC3)c2cc1OC | 13 | 13 | 13 | 13 | 13 | 13 | 13 | 13 | 13 | 13 | 13 | 13 | 13 | 13 | 13 | 13 | 13 | 13 | 13 | 13 | inhibition of growth at 10 µM (SR): 13%; inhibition of growth at 10 µM (RXF 393): 13%; inhibition of growth at 10 µM (U-251): 13%; inhibition of growth at 10 µM (MOLT-4): 13%; inhibition of growth at 10 µM (NCI-H460): 13%; inhibition of growth at 10 µM (LOX IMVI): 13%; inhibition of growth at 10 µM (KM12): 13%; inhibition of growth at 10 µM (Hs-578T): 13%; inhibition of growth at 10 µM (OVCAR-3): 13%; inhibition of growth at 10 µM (HOP-62): 13%; inhibition of growth at 10 µM (BT-549): 13%; inhibition of growth at 10 µM (MDA-MB-468): 13%; inhibition of growth at 10 µM (COLO 205): 13%; inhibition of growth at 10 µM (NCI/ADR-RES): 13%; inhibition of growth at 10 µM (PC-3): 13%; inhibition of growth at 10 µM (MDA-MB-435): 13%
2 | COc1cc2nc(-c3ccsc3)cc(OCCCN3CCC(O)CC3)c2cc1OC | 32 | 32 | 32 | 32 | 32 | 32 | 32 | 32 | 32 | 32 | 32 | 32 | 32 | 32 | 32 | 32 | 32 | 32 | 32 | 32 | inhibition of growth at 10 µM (SR): 32%; inhibition of growth at 10 µM (RXF 393): 32%; inhibition of growth at 10 µM (U-251): 32%; inhibition of growth at 10 µM (MOLT-4): 32%; inhibition of growth at 10 µM (NCI-H460): 32%; inhibition of growth at 10 µM (LOX IMVI): 32%; inhibition of growth at 10 µM (KM12): 32%; inhibition of growth at 10 µM (Hs-578T): 32%; inhibition of growth at 10 µM (OVCAR-3): 32%; inhibition of growth at 10 µM (HOP-62): 32%; inhibition of growth at 10 µM (BT-549): 32%; inhibition of growth at 10 µM (MDA-MB-468): 32%; inhibition of growth at 10 µM (COLO 205): 32%; inhibition of growth at 10 µM (NCI/ADR-RES): 32%; inhibition of growth at 10 µM (PC-3): 32%; inhibition of growth at 10 µM (MDA-MB-435): 32%
3 | COc1cc2nc(-c3ccc(Cl)cc3)cc(OCCN3CCCC3)c2cc1OC | 3 | 3 | 3 | 3 | 3 | 3 | 3 | 3 | 3 | 3 | 3 | 3 | 3 | 3 | 3 | 3 | 3 | 3 | 3 | 3 | inhibition of growth at 10 µM (SR): 3%; inhibition of growth at 10 µM (RXF 393): 3%; inhibition of growth at 10 µM (U-251): 3%; inhibition of growth at 10 µM (MOLT-4): 3%; inhibition of growth at 10 µM (NCI-H460): 3%; inhibition of growth at 10 µM (LOX IMVI): 3%; inhibition of growth at 10 µM (KM12): 3%; inhibition of growth at 10 µM (Hs-578T): 3%; inhibition of growth at 10 µM (OVCAR-3): 3%; inhibition of growth at 10 µM (HOP-62): 3%; inhibition of growth at 10 µM (BT-549): 3%; inhibition of growth at 10 µM (MDA-MB-468): 3%; inhibition of growth at 10 µM (COLO 205): 3%; inhibition of growth at 10 µM (NCI/ADR-RES): 3%; inhibition of growth at 10 µM (PC-3): 3%; inhibition of growth at 10 µM (MDA-MB-435): 3%

From ChEMBL document CHEMBL4732237, “Discovery of 4-alkoxy-2-aryl-6,7-dimethoxyquinolines as a new class of topoisomerase I inhibitors endowed with potent in vitro anticancer activity” (2021)
